B1: κ562-575FF (peptide)
peptide: CSHKKSFFDKKRSER
B2: η694-713FF (peptide)
peptide: CKRPRPEGMQTLESFFKPLTH
B3: η524-539FF (peptide)
peptide: CQSTGTEPFFKQKSLLL
B4: ι539-554FF (peptide)
peptide: CASRGVLSFFSKKQMQD
B5: κ564-575FF (peptide)
peptide: CKKSFFDKKRSER
B6: GST-REV1(826–1251) (domain or fragment, human, UniProt Q9UBZ9 826-1251, looked up)
chain: PTNLNPSTCPSRPSVQSSHFPSGSYSVRDVFQVQKAKKSTEEEHKEVFRAAVDLEISSASRTCTFLPPFPAHLPTSPDTNKAESSGKWNGLHTPVSVQSRLNLSIEVPSPSQLDQSVLEALPPDLREQVEQVCAVQQAESHGDKKKEPVNGCNTGILPQPVGTVLLQIPEPQESNSDAGINLIALPAFSQVDPEVFAALPAELQRELKAAYDQRQRQGENSTHQQSASASVPKNPLLHLKAAVKEKKRNKKKKTIGSPKRIQSPLNNKLLNSPAKTLPGACGSPQKLIDGFLKHEGPPAEKPLEELSASTSGVPGLSSLQSDPAGCVRPPAPNLAGAVEFNDVKTLLREWITTISDPMEEDILQVVKYCTDLIEEKDLEKLDLVIKYMKRLMQQSVESVWNMAFDFILDNVQVVLQQTYGSTLKVT
B7: κ560-575FF (peptide)
peptide: CEMSHKKSFFDKKRSER

Test [1] addresses T1, His-REV1(1130–1251) (Homo sapiens, UniProt Q9UBZ9).
T1 sequence (Q9UBZ9 1130-1251): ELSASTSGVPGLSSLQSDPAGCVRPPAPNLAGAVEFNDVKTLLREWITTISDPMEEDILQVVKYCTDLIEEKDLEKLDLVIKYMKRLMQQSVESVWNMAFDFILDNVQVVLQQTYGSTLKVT
The experiment in a line: Surface plasmon resonance, His-REV1. The following applies: SPR, BIACORE 2000, CM5 chip; His-REV1(1130–1251) 1.1 µM in Fig. 2A. The class given is binding. In a few lines: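 SPR on BIACORE 2000. Synthetic peptides carrying an added N-terminal Cys were thiol-coupled to CM5 dextran. His-REV1(1130–1251) was cut from a GST-His fusion with Factor Xa, purified on Ni-NTA, then cleared of uncleaved fusion on glutathione resin. Varying concentrations were injected in 10 mM HEPES pH 7.5, 150 mM NaCl, 3 mM EDTA, 0.005% P20 at 20 µl/min, 25°C; contact 60 s, dissociation 120 s. Control-cell signal was subtracted. Kd came from equilibrium analysis of mean signals.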
A general note: SPR reads the build-up and loss of mass on a sensor chip optically.

Test [2] deals with REV1(1130–1218). The experiment in a line: Surface plasmon resonance, REV1. In kind it is binding, human. The following applies: SPR; REV1 derivative lacking a portion essential for the interaction with Polκ; data not shown.
For test [3], the target named is PCNA (Homo sapiens, UniProt P12004). Put plainly: Surface plasmon resonance, PCNA binding to immobilized peptides. The following applies: SPR; data not shown. The method in brief:
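PCNA binding by SPR against synthetic peptides that carry an added N-terminal Cys, coupled through the sulfhydryl to CM5 carboxylated dextran sensor chips by thiol activation chemistry. The peptide–protein signal minus the control-cell signal was analysed and scored + or −.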

In test [4] the target is B6. The experiment in a line: pull-down.
In test [5] the target is T2, PCNA (UniProt P12004 1-261). The experiment in a line: SPR.
T2 sequence (P12004 whole entry): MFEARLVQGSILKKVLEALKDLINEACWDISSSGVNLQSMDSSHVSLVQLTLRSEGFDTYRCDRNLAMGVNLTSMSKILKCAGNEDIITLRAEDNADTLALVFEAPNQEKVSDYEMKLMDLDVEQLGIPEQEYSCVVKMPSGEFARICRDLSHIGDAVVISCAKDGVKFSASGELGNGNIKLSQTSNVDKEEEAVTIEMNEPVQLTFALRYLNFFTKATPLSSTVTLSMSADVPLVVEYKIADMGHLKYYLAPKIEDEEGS
Test [6] addresses T2, PCNA. Put plainly: SPR. This is another data set of the same source.
The target of test [7] is T3, His-REV1(1130–1251) (human, UniProt Q9UBZ9 1130-1251).
T3 sequence (looked up): T1 sequence (Q9UBZ9 1130-1251)
Put plainly: SPR.

For test [8], the target named is T4, His-Polκ(1–615) (human, UniProt Q9UBT6 1-615).
T4 sequence (looked up): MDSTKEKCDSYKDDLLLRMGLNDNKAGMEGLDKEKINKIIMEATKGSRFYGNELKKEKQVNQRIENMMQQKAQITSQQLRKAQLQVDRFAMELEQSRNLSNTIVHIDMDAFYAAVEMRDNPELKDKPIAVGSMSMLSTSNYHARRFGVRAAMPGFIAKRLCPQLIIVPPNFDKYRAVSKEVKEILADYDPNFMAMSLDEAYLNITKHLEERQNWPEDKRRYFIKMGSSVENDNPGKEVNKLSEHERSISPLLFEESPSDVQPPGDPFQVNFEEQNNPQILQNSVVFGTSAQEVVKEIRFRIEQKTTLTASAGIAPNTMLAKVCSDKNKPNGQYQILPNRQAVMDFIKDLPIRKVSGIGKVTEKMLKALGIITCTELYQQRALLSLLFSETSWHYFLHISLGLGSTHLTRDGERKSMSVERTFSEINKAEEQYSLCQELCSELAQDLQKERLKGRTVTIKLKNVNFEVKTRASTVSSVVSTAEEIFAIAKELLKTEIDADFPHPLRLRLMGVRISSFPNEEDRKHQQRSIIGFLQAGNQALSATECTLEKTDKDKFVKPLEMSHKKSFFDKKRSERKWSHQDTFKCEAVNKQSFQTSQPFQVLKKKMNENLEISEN
Put plainly: pull-down.

Read-outs that look alike come from different tables or passages of the source.

Chain of PCNA (Homo sapiens, UniProt P12004) (P12004 whole entry, species assumed): as the sequence (P12004 whole entry) above

Take CEMSHKKSAADKKRSER [κ560-575AA]: the “Binding of His-REV1(1130–1251) / REV1-CTD to immobilized peptide (in words)” value in test [1] was “but not to κ560-575AA”. The “Interaction of REV1(1130–1218) with immobilized peptide (in words)” value in test [2] is given as “failed to interact”.
In the case of CKRPRPEGMQTLESAAKPLTH [η694-713AA], in test [3], the “PCNA binding to immobilized peptide (in words)” value was “failed to bind”.
Consider CPLEMSHKKSFFDKK [κ558-571FF], for which the “Binding of His-REV1(1130–1251) / REV1-CTD to immobilized peptide (in words)” value in test [1] is given as “failure of κ558-571FF to bind REV1-CTD”.
With B1, the binding result in test [4] is “binds”.
The Kd is the concentration at which binding is half-saturated. A lower Kd goes with tighter binding. As to B2, the equilibrium dissociation constant (Kd) is around 300 nM in test [5] and around 400 nM in test [6].
B3 gave a Kd in test [7] of 13 µM.
B4: the Kd in test [7] came to 69 µM.
Regarding B5, the binding result in test [4] is listed as “binds”.
Take B6: the binding result in test [8] is given as “binds”.
B7 yielded a Kd in test [7] of 7.6 µM.

The values above are taken from article PMC3103050 (Genes to cells : devoted to molecular & cellular mechanisms, 2009).
